According to ChEMBL document CHEMBL1136089, “Synthesis and in vitro activity of new methylenepiperidinyl and methylenepyrrolidinyl oxazolidinone antibacterial agents” (Bioorg Med Chem Lett, 2003):
Converted amounts (≈) assume the structure as drawn.

How the values were obtained:
[1] = test system: Staphylococcus epidermidis; assay: In vitro antibacterial activity against Staphylococcus epidermis ATCC 1228; assay type: functional
How it was run: (§1)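 MIC by agar dilution on Mueller–Hinton agar, inoculum 10⁴ CFU/spot. Reported in μg/mL.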

[2] = test system: Staphylococcus epidermidis; assay: In vitro antibacterial activity against Staphylococcus epidermis C2235; assay type: functional; how it was run: as §1
[3] = test system: Staphylococcus aureus; assay: In vitro antibacterial against methicillin-susceptible Staphylococcus aureus (MSSA); assay type: functional
[4] = test system: Staphylococcus aureus; assay: In vitro antibacterial activity against ciprofloxacin-resistant Staphylococcus aureus (CRSA); assay type: functional
[5] = test system: Enterococcus faecium; assay: In vitro antibacterial activity against vancomycin-resistant Enterococcus faecium C6487
[6] = test system: Streptococcus pyogenes; assay: In vitro antibacterial activity against Streptococcus pyogenes ATTCC8668
[7] = test system: Enterococcus faecalis; assay: In vitro antibacterial activity against Enterococcus faecalis C6291 (E. f. 1); assay type: functional; how it was run: as §1
[8] = test system: Enterococcus faecalis; assay: In vitro antibacterial activity against Enterococcus faecalis C6301 (E. f. 1); assay type: functional; how it was run: as §1
[9] = test system: Staphylococcus aureus; assay: In vitro antibacterial activity against Staphylococcus aureus; assay type: functional
[10] = test system: Streptococcus pyogenes; assay: In vitro antibacterial activity against Streptococcus pyogenes C6003
[11] = test system: Staphylococcus aureus; assay: In vitro antibacterial activity against methicillin-resistant Staphylococcus aureus (MRSA); assay type: functional
[12] = Area under curve was determined in male rat; assay type: ADME, organism-based; details: in vivo
How it was run: (§2)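 Single oral dose of 15 mg/Kg to rats, with compound dissolved in 50% PEG solution.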

[13] = Cmax in male rat; assay type: ADME, organism-based; details: in vivo; how it was run: as §2
[14] = In vivo activity against Staphylococcus aureus when administered orally for 1 hr in rat at a dose of 15 mg/kg; assay type: ADME, organism-based; design: dose 15 mg/kg, route oral; details: po
[15] = Tmax in male rat; assay type: ADME, organism-based; details: in vivo; how it was run: as §2
[16] = Half-life in male rat; assay type: ADME, organism-based; details: in vivo; how it was run: as §2

Structure (SMILES)	MIC [1]	MIC [2]	MIC [3]	MIC [4]	MIC [5]	MIC [6]	MIC [7]	MIC [8]	MIC [9]	MIC [10]	MIC [11]	AUC [12]	Cmax [13]	half-life [14]	Tmax [15]	half-life [16]
CO/N=C(\C)C=C1CCN(c2ccc(N3C[C@H](CNC(C)=O)OC3=O)cc2F)CC1	8 µg/mL (≈ 19.1 µM)	8 µg/mL (≈ 19.1 µM)	16 µg/mL (≈ 38.2 µM)	16 µg/mL (≈ 38.2 µM)	4 µg/mL (≈ 9.56 µM)	2 µg/mL (≈ 4.78 µM)	8 µg/mL (≈ 19.1 µM)	8 µg/mL (≈ 19.1 µM)	16 µg/mL (≈ 38.2 µM)	8 µg/mL (≈ 19.1 µM)	8 µg/mL (≈ 19.1 µM)	–	–	–	–	–
CC(=O)NC[C@H]1CN(c2ccc(N3CC/C(=C(\C)C#N)C3)c(F)c2)C(=O)O1	1 µg/mL (≈ 2.69 µM)	1 µg/mL (≈ 2.69 µM)	–	1 µg/mL (≈ 2.69 µM)	2 µg/mL (≈ 5.37 µM)	–	–	4 µg/mL (≈ 10.7 µM)	1 µg/mL (≈ 2.69 µM)	–	–	–	–	–	–	–
CCOC(=O)/C(C#N)=C1/CCN(c2ccc(N3C[C@H](CNC(C)=O)OC3=O)cc2F)C1	8 µg/mL (≈ 18.6 µM)	8 µg/mL (≈ 18.6 µM)	–	16 µg/mL (≈ 37.2 µM)	16 µg/mL (≈ 37.2 µM)	–	–	32 µg/mL (≈ 74.3 µM)	16 µg/mL (≈ 37.2 µM)	–	–	–	–	–	–	–
CC(=O)NC[C@H]1CN(c2ccc(N3CCOCC3)c(F)c2)C(=O)O1 [LINEZOLID]	0.5 µg/mL (≈ 1.48 µM)	2 µg/mL (≈ 5.93 µM)	–	–	–	0.5 µg/mL (≈ 1.48 µM)	–	–	–	–	–	4240 ng·h/mL	1390 ng/mL	3.09 h	0.333 h	–
CC(=O)NC[C@H]1CN(c2ccc(N3CCC(=C(C#N)C#N)C3)c(F)c2)C(=O)O1	4 µg/mL (≈ 10.4 µM)	4 µg/mL (≈ 10.4 µM)	–	8 µg/mL (≈ 20.9 µM)	16 µg/mL (≈ 41.7 µM)	–	–	16 µg/mL (≈ 41.7 µM)	8 µg/mL (≈ 20.9 µM)	–	–	–	–	–	–	–
CCOC(=O)C(C)=C1CCN(c2ccc(N3C[C@H](CNC(C)=O)OC3=O)cc2F)CC1	4 µg/mL (≈ 9.23 µM)	8 µg/mL (≈ 18.5 µM)	16 µg/mL (≈ 36.9 µM)	8 µg/mL (≈ 18.5 µM)	8 µg/mL (≈ 18.5 µM)	4 µg/mL (≈ 9.23 µM)	8 µg/mL (≈ 18.5 µM)	8 µg/mL (≈ 18.5 µM)	16 µg/mL (≈ 36.9 µM)	16 µg/mL (≈ 36.9 µM)	8 µg/mL (≈ 18.5 µM)	–	–	–	–	–
CC(=O)NC[C@H]1CN(c2ccc(N3CCC(=CC#N)CC3)c(F)c2)C(=O)O1	0.5 µg/mL (≈ 1.34 µM)	1 µg/mL (≈ 2.69 µM)	4 µg/mL (≈ 10.7 µM)	2 µg/mL (≈ 5.37 µM)	4 µg/mL (≈ 10.7 µM)	0.5 µg/mL (≈ 1.34 µM)	2 µg/mL (≈ 5.37 µM)	2 µg/mL (≈ 5.37 µM)	2 µg/mL (≈ 5.37 µM)	2 µg/mL (≈ 5.37 µM)	1 µg/mL (≈ 2.69 µM)	6810 ng·h/mL	1320 ng/mL	–	0.5 h	8.14 h
CC(=O)NC[C@H]1CN(c2ccc(N3CCC(=CC(=O)[O-])CC3)c(F)c2)C(=O)O1.[Na+]	1 µg/mL	1 µg/mL	8 µg/mL	8 µg/mL	8 µg/mL	2 µg/mL	8 µg/mL	4 µg/mL	8 µg/mL	8 µg/mL	4 µg/mL	–	–	–	–	–
CC(=O)NC[C@H]1CN(c2ccc(N3CCC(=C/C=N/O)CC3)c(F)c2)C(=O)O1	1 µg/mL (≈ 2.56 µM)	4 µg/mL (≈ 10.2 µM)	8 µg/mL (≈ 20.5 µM)	8 µg/mL (≈ 20.5 µM)	4 µg/mL (≈ 10.2 µM)	2 µg/mL (≈ 5.12 µM)	4 µg/mL (≈ 10.2 µM)	4 µg/mL (≈ 10.2 µM)	8 µg/mL (≈ 20.5 µM)	4 µg/mL (≈ 10.2 µM)	4 µg/mL (≈ 10.2 µM)	–	–	–	–	–
CC(=O)NC[C@H]1CN(c2ccc(N3CCC(=C(C)C#N)CC3)c(F)c2)C(=O)O1	0.5 µg/mL (≈ 1.29 µM)	2 µg/mL (≈ 5.18 µM)	2 µg/mL (≈ 5.18 µM)	2 µg/mL (≈ 5.18 µM)	1 µg/mL (≈ 2.59 µM)	0.5 µg/mL (≈ 1.29 µM)	2 µg/mL (≈ 5.18 µM)	2 µg/mL (≈ 5.18 µM)	2 µg/mL (≈ 5.18 µM)	2 µg/mL (≈ 5.18 µM)	2 µg/mL (≈ 5.18 µM)	–	–	–	–	–
CCOC(=O)C=C1CCN(c2ccc(N3C[C@H](CNC(C)=O)OC3=O)cc2F)CC1	4 µg/mL (≈ 9.54 µM)	8 µg/mL (≈ 19.1 µM)	16 µg/mL (≈ 38.1 µM)	8 µg/mL (≈ 19.1 µM)	8 µg/mL (≈ 19.1 µM)	2 µg/mL (≈ 4.77 µM)	8 µg/mL (≈ 19.1 µM)	8 µg/mL (≈ 19.1 µM)	16 µg/mL (≈ 38.1 µM)	8 µg/mL (≈ 19.1 µM)	8 µg/mL (≈ 19.1 µM)	–	–	–	–	–
CC(=O)C=C1CCN(c2ccc(N3C[C@H](CNC(C)=O)OC3=O)cc2F)CC1	1 µg/mL (≈ 2.57 µM)	8 µg/mL (≈ 20.5 µM)	16 µg/mL (≈ 41.1 µM)	16 µg/mL (≈ 41.1 µM)	8 µg/mL (≈ 20.5 µM)	0.25 µg/mL (≈ 0.642 µM)	16 µg/mL (≈ 41.1 µM)	8 µg/mL (≈ 20.5 µM)	8 µg/mL (≈ 20.5 µM)	16 µg/mL (≈ 41.1 µM)	16 µg/mL (≈ 41.1 µM)	–	–	–	–	–
CC(=O)NC[C@H]1CN(c2ccc(N3CCC(=Cc4cc(-c5cccs5)no4)CC3)c(F)c2)C(=O)O1	4 µg/mL (≈ 8.06 µM)	8 µg/mL (≈ 16.1 µM)	16 µg/mL (≈ 32.2 µM)	16 µg/mL (≈ 32.2 µM)	16 µg/mL (≈ 32.2 µM)	2 µg/mL (≈ 4.03 µM)	16 µg/mL (≈ 32.2 µM)	16 µg/mL (≈ 32.2 µM)	32 µg/mL (≈ 64.4 µM)	16 µg/mL (≈ 32.2 µM)	16 µg/mL (≈ 32.2 µM)	–	–	–	–	–
